Reference: ChEMBL document CHEMBL1141156, “Mapping antimalarial pharmacophores as a useful tool for the rapid discovery of drugs effective in vivo: design, construction, characterization, and pharmacology of metaquine” (2005)

Assays:
[1] = Dose (diphosphate) present in DMSO required to inhibit Plasmodium berghei N/13 infected mice (Mus musculus) administered subcutaneously 3-4 hr after infection on day 1 and then twice daily on days 2 and 3; assay type: functional; details: sc, read-out: ID50 (the source's name)
In short: (§1)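 MF1 mice inoculated iv with 2×10^7 P. berghei N/13 parasitized erythrocytes. Drug given sc as five injections over 72 h in olive oil/DMSO (96:4) or saline/DMSO (96:4). Parasitemia read at 72 h on Leishman-stained tail blood smears, 4–8 mice per dose, 2–8 dose levels. ID50 is the dose giving 50% inhibition versus concurrent vehicle-treated mice.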

[2] = Binding constant dissolved in DMSO against hematin receptor at pH 7.4 (HEPES Buffer) upon incubation at 37 degree C
In short: (§2)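 Hemin from 1.2 mM DMSO stock diluted to ~12 μM in 40% aqueous DMSO, 0.02 M HEPES, apparent pH 7.4–7.5 (monomeric hematin). Drug serial dilutions mixed with heme in microplate wells, 30 min incubation at the stated temperature, absorbance at 405 nm (Soret). Reference wells without heme subtract drug absorbance. Triplicate readings; log K by nonlinear least-squares fit, 1:1 heme–drug model.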

[3] = Binding constant dissolved in DMSO against hematin receptor at pH 7.4 (HEPES Buffer) upon incubation at 30 degree C; in short: as §2
[4] = Binding constant dissolved in DMSO against hematin receptor at pH 7.4 (HEPES Buffer) upon incubation at 42 degree C; in short: as §2
[5] = tested on: Plasmodium falciparum; assay: In vitro inhibition of Plasmodium falciparum K1; assay type: functional
In short: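 Synchronized, mostly ring-stage P. falciparum K1 at 1.0% parasitemia in RPMI 1640 with 25 mM HEPES pH 7.4 and 32 mM NaHCO3. Drug from DMSO stock, final DMSO ≤0.01%. Culture 24 h at 37 °C under 17% O2/3% CO2/80% N2, then 18–24 h with [3H]hypoxanthine. Incorporation counted by scintillation after filter harvest; IC50 reported.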

[6] = Dose of the compound (hydrochloride) required to inhibit Plasmodium berghei Plasmodium berghei N/13 parasitemia by 50%; assay type: functional; details: read-out: ID50 (the source's name)
In short: (§3)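 P. berghei-infected MF1 mice (2×10^7 parasitized erythrocytes iv). Drug in Water for Injections BP/DMSO (98:2) at 65 and 199 μM in drinking water, ad libitum; daily volume drunk measured to calculate dose. Parasitemia on Leishman-stained tail smears at 72 h, 4–8 mice per group. ID50 is 50% inhibition versus vehicle-treated mice.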

[7] = Dose present in DMSO required to inhibit Plasmodium berghei N/13 infected mice (Mus musculus) administered subcutaneously 3-4 hr after infection on day 1 and then twice daily on days 2 and 3; assay type: functional; details: sc, read-out: ID50 (the source's name); in short: as §1
[8] = Dose (dihydrochloride) present in DMSO required to inhibit Plasmodium berghei N/13 infected mice (Mus musculus) administered subcutaneously; assay type: functional; details: sc, read-out: ID50 (the source's name); in short: as §1
[9] = Binding constant dissolved in DMSO against hematin receptor at pH 7.4 (HEPES Buffer) upon incubation at 23 degree C; in short: as §2
[10] = Dose (dihydrochloride) present in DMSO required to inhibit Plasmodium berghei NY infected mice (Mus musculus) administered intraperitoneally; assay type: functional; details: ip, read-out: ID50 (the source's name)
In short: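 MF1 mice infected iv with 2×10^7 P. berghei NY parasitized erythrocytes. Dosing ip, five injections over 72 h, in Water for Injections BP/DMSO (96:4). Parasitemia counted on Leishman-stained tail smears at 72 h, groups of 4–8 mice. ID50 derived from 2–8 dose levels relative to vehicle-treated controls.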

[11] = tested on: Plasmodium berghei; assay: In vivo 50% inhibition of parasitaemia in Plasmodium berghei infected mice (Mus musculus) by oral dose; assay type: functional; details: read-out: ID50 (the source's name); in short: as §3

| Structure (SMILES) | ED50 [1] | Log K [2] | Log K [3] | Log K [4] | IC50 [5] | ED50 [6] | ED50 [7] | ED50 [8] | Log K [9] | ED50 [10] | ED50 [11] |
| --- | --- | --- | --- | --- | --- | --- | --- | --- | --- | --- | --- |
| CCN(CC)CCCC(C)Nc1ccnc2cc(Cl)ccc12 (stereo not given) [CHLOROQUINE] | 8.3 µmol/kg | 5.4 | 5.4 | 5.3 | 230 nM | – | – | – | – | – | – |
| Clc1ccc2c(Nc3cccc(Nc4ccnc5cc(Cl)ccc45)c3)ccnc2c1 [METAQUINE] | – | 5.1 | 5.4 | 5.8 | 170 nM | 2.4 µmol/kg | 1.5 µmol/kg | 2.9 µmol/kg | 6.1 | 3.2 µmol/kg | 25 µmol/kg |
